Experimental data as given in ChEMBL document CHEMBL1145384, “Novel C-6 fluorinated acyclic side chain pyrimidine derivatives: synthesis, (1)H and (13)C NMR conformational studies, and antiviral and cytostatic evaluations” (J Med Chem, 2007).
Activity calls are given as the source filed them. The calls are words filed in the database; no cut-off is given here.

Legend:
[1] = Growth inhibition of human Molt4/C8 cells after 72 hrs by MTT assay; format: functional, cell-based; details: MOLT-4, 72 h
HEp-2 = assay: Growth inhibition of Hep2 cells after 72 hrs by MTT assay; format: functional, cell-based; details: Homo sapiens, HEp-2, 72 h
How it was run: (§1)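 Tumor lines grown as monolayers in DMEM with 10% FBS, 2 mM L-glutamine and penicillin. Freshly diluted compounds added, solvent tested at matching concentrations; after 72 h growth measured by MTT. IC50 obtained by linear regression of concentrations bracketing 50% growth; mean of three separate experiments.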

MCF7 = assay: Growth inhibition of MCF7 cells after 72 hrs by MTT assay; format: functional, cell-based; details: Homo sapiens, MCF7, 72 h; how it was run: as §1
Human respirovirus 3 = assay: Antiviral activity against parainfluenza 3 virus in Vero cells assessed as reduction of virus plaque formation after 7 days; format: functional, organism-based; details: Human respirovirus 3, Vero, 168 h
Punta Toro virus = assay: Antiviral activity against Punta Toro virus in Vero cells assessed as reduction of virus plaque formation after 7 days; format: functional, organism-based; details: 168 h
Sindbis virus = assay: Antiviral activity against sindbis virus in Vero cells assessed as reduction of virus plaque formation after 7 days; format: functional, organism-based; details: 168 h
Human alphaherpesvirus 3 [2] = assay: Antiviral activity against thymidine kinase expressing Varicella-Zoster virus OKA assessed as reduction of plaque formation; format: functional, organism-based; details: Human alphaherpesvirus 3, OKA
[3] = Cytotoxicity against HEL cells assessed as cell morphology after 7 days; format: cell-based; details: human
How it was run: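 Uninfected confluent HEL cultures exposed to compounds; MCC recorded as lowest concentration producing a microscopically detectable alteration of normal cell morphology at day 7.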

Human alphaherpesvirus 3 [4] = assay: Antiviral activity against thymidine kinase deficient Varicella-Zoster virus 07/1 assessed as reduction of plaque formation; format: functional, organism-based; details: Human alphaherpesvirus 3, 07/1
How it was run: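 Plaque reduction assay in HEL cells against TK+ (OKA) and TK- (07/1) VZV strains; virus input 100 PFU; EC50 as concentration giving 50% plaque reduction.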

[5] = Cytotoxicity against HEL cells assessed as cell growth after 7 days; format: cell-based; details: human
Human betaherpesvirus 5 [6] = assay: Antiviral activity against human cytomegalovirus AD169 in HEL cells assessed as reduction of plaque formation after 7 days; format: functional, organism-based; details: Human betaherpesvirus 5, AD169, HEL, 168 h
How it was run: (§2)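 Confluent HEL fibroblasts infected with HCMV (Davis or AD-169) at 100 PFU per well; after 2 h adsorption, residual virus removed and medium with serial compound concentrations added (duplicate wells). Incubated 7 days; EC50 taken as concentration reducing plaque formation by 50%.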

[7] = tested on: Mammalian orthoreovirus 1; assay: Antiviral activity against reovirus1 virus in Vero cells assessed as reduction of virus plaque formation after 7 days; format: functional, organism-based; details: Mammalian orthoreovirus 1, Vero, 168 h
Coxsackievirus B4 = assay: Antiviral activity against coxsackie B4 virus in HeLa cells assessed as reduction of virus plaque formation after 7 days; format: functional, organism-based; details: Enterovirus B, 168 h
Human betaherpesvirus 5 [8] = assay: Antiviral activity against human cytomegalovirus Davis in HEL cells assessed as reduction of plaque formation after 7days; format: functional, organism-based; details: Human betaherpesvirus 5, Davis, 168 h; how it was run: as §2
CCRF-CEM = assay: Growth inhibition of human CEM cells after 72 hrs by MTT assay; format: functional, cell-based
SW-620 = assay: Growth inhibition of SW620 cells after 72 hrs by MTT assay; format: functional, cell-based; details: Homo sapiens, SW-620, 72 h; how it was run: as §1
HeLa = assay: Growth inhibition of HeLa cells after 72 hrs by MTT assay; format: functional, cell-based; details: Homo sapiens; how it was run: as §1
MIA PaCa-2 = assay: Growth inhibition of MiaPaCa2 cells after 72 hrs by MTT assay; format: functional, cell-based; details: Homo sapiens, MIA PaCa-2, 72 h; how it was run: as §1
L1210 = assay: Growth inhibition of mouse L1210 cells after 72 hrs by MTT assay; format: functional, cell-based; details: L1210, 72 h
WI-38 = assay: Growth inhibition of human WI38 fibroblasts at 0.1 uM after 72 hrs by MTT assay; format: functional, cell-based

SMILES | IC50 [1] [µM] | IC50 (HEp-2) [µM] | IC50 (MCF7) [µM] | EC50 (Human respirovirus 3) [µM] | EC50 (Punta Toro virus) [µM] | EC50 (Sindbis virus) [µM] | EC50 (Human alphaherpesvirus 3 [2]) [µM] | MCC at 168 h [3] [µM] | EC50 (Human alphaherpesvirus 3 [4]) [µM] | CC50 at 168 h [5] [µM] | EC50 (Human betaherpesvirus 5 [6]) [µM] | EC50 [7] [µM] | EC50 (Coxsackievirus B4) [µM] | EC50 (Human betaherpesvirus 5 [8]) [µM] | IC50 (CCRF-CEM) [µM] | IC50 (SW-620) [µM] | IC50 (HeLa) [µM] | IC50 (MIA PaCa-2) [µM] | IC50 (L1210) [µM] | Activity (WI-38)
COc1nc(C)c(-c2ccccc2)c(OC)n1 | 70 | > 100 | > 100 | > 40 | 40 | > 40 | > 20 | 100 | > 20 | 34 | > 20 | > 40 | > 40 | > 20 | 43 | > 100 | 90 | > 100 | 77 | –
COc1cc(CC(C)(O)c2ccc(F)cc2)nc(OC)n1 (centres undefined) | > 200 | > 100 | > 100 | 120 | 120 | > 200 | > 100 | > 100 | > 100 | > 100 | > 100 | 200 | 40 | 59 | > 200 | > 100 | > 100 | > 100 | > 200 | –
CC(O)(Cc1cc(O)nc(O)n1)C(F)(F)F (centres undefined) | > 500 | > 100 | > 100 | > 200 | > 200 | > 200 | > 100 | > 100 | > 100 | > 100 | > 100 | > 200 | > 200 | > 100 | > 500 | > 100 | > 100 | > 100 | > 500 | –
COc1cc(/C=C(/O)C(F)(F)F)nc(OC)n1 | 80 | > 200 | > 200 | > 100 | > 100 | > 100 | > 100 | > 100 | > 100 | > 100 | > 80 | > 100 | > 200 | > 100 | > 200 | > 200 | > 200 | > 200 | > 200 | –
COc1cc(CC(C)(O)Cc2ccccc2F)nc(OC)n1 (centres undefined) | 79 | > 200 | > 200 | > 130 | > 130 | > 130 | > 100 | ≥ 100 | > 100 | > 100 | > 100 | > 130 | > 200 | > 100 | 156 | > 200 | > 200 | > 200 | > 200 | –
COc1nc(CBr)c(Br)c(OC)n1 | 97 | 7 | 8 | > 8 | > 8 | > 8 | > 100 | > 100 | > 100 | 38.7 | > 100 | > 8 | > 40 | > 100 | 28 | 1 | 18 | 2 | 38 | inactive
COc1cc(/C=C(\O)C(F)(F)C(F)(F)F)nc(OC)n1 | 43 | 55.4 | 76 | > 100 | > 100 | > 100 | > 100 | > 100 | > 100 | ≥ 60 | > 100 | > 100 | > 100 | > 100 | 9.7 | 45 | 26.3 | ≥ 100 | 80 | –
